# Measured values reported in ChEMBL document CHEMBL1687834, “Identification and characterization of persistent intracellular human immunodeficiency virus type 1 integrase strand transfer inhibitor activity” (Antimicrob Agents Chemother, 2011).
# The source made the active and inactive calls. The rule behind the calls is not given here.
# What was measured:
# [1] = system: Human immunodeficiency virus 1; test: Antiviral activity against single-round HIV1 NLX.Lux-R harboring inactivating mutations in env, vpr and carries firefly luciferase gene in place of nef infected in human HeLa-T4 cells assessed as time required to cause 50% loss in compound potency at 10 times EC95 by time-of-addition assay; type: functional
# Outline: (§1)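 Time-of-addition: drug at 10× or 100× EC95 added to HIV-Luc-infected HeLa-T4 cultures at set times after infection. Lysis at 48 h; luciferase as percent of no-drug cells. The time giving 50% inhibition versus the no-drug control was read from the curves.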
# [2] = system: Human immunodeficiency virus 1; test: Antiviral activity against single-round HIV1 NLX.Lux-R harboring inactivating mutations in env, vpr and carries firefly luciferase gene in place of nef infected in human HeLa-T4 cells assessed as luciferase activity after 48 hrs […]; type: functional, organism-based; conditions: Human immunodeficiency virus 1, HeLaT4, 48 h
# Outline: (§2)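 HeLa-T4 cells infected in duplicate for 2 h with 105 RT-cpm VSV-G-pseudotyped HIV-Luc (MOI ~0.01) with serial drug dilutions, washed and re-fed with the same drug. Luciferase normalized to total protein at 48 h, minus matched integrase-mutant N/N-Luc background. EC50/EC95 by GROWTH fit, ≥3 experiments; CC50 by WST-1 on HeLa-T4; SI = CC50/EC50.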
# [3] = Cytotoxicity against human HeLaT4 cells by WST-1 assay; type: cell-based
# Outline: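 HeLa-T4 cells grown in DMEM with 10% FBS, 100 IU/ml penicillin and 100 μg/ml streptomycin; drug cytotoxicity measured by WST-1 read-out, with drugs tested up to 100 μM; 50% cytotoxic concentration (CC50) reported.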
# [4] = Selectivity index, ratio of CC50 for human HeLa-T4 cells to EC50 for single-round HIV1 NLX.Lux-R harboring inactivating mutations in env, vpr and carries firefly luciferase gene in place of nef; type: toxicity, cell-based; conditions: read-out: Ratio CC50/EC50; outline: as §2
# [5] = Drug uptake in human HeLaT4 cells assessed as compound persist measured after 3 times washout at 100 time EC95 for HIV1 for 24 hrs; type: ADME, cell-based; conditions: helat4, 24 h
# Outline: (§3)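 HeLa-T4 cells pretreated 24 h with 100× EC95 drug, washed three times, then infected with VSV-G-pseudotyped HIV-Luc at 0, 2, 4, 8 or 12 h after washing. Virus removed by three washes at 2 h; lysis at 48 h. Luciferase normalized to protein, percent of no-drug control, Student's t test. Washout EC50 from immediate infection; ratio to standard EC50; ≥3 experiments in duplicate.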
# [6] = system: Human immunodeficiency virus 1; test: (§4) Antiviral activity against single-round HIV1 NLX.Lux-R harboring inactivating mutations in env, vpr and carries firefly luciferase gene in place of nef assessed as level of infection using human HeLaT4 cells pretreated at 100 time EC95 for 24 hrs followed by exposed to virus immediately after 3 times compound washout relative to untreated control cells; type: functional; outline: as §3
# [7] = system: Human immunodeficiency virus 1; test: as §4, with “virus” for “virus immediately”, “after 2 to 4 hrs of” for “after”; type: functional; outline: as §3
# [8] = system: Human immunodeficiency virus 1; test: as §4, with “virus” for “virus immediately”, “after 8 hrs of” for “after”; type: functional, organism-based; outline: as §3
# [9] = system: Human immunodeficiency virus 1; test: as §4, with “pretreated” for “pretreated at 100 time EC95”, “washout” for “washout relative to untreated control cells”; type: functional, organism-based; conditions: Human immunodeficiency virus 1, HeLaT4; outline: as §3
# [10] = system: Human immunodeficiency virus 1; test: Ratio of EC50 for single-round HIV1 NLX.Lux-R harboring inactivating mutations in env, vpr and carries firefly luciferase gene in place of nef assessed as level of infection using human HeLaT4 cells pretreated for 24 hrs followed by exposed to virus immediately after 3 times compound washout to standard EC50 for HIV1 NLX.Lux-R; type: functional; outline: as §3
# [11] = system: Human immunodeficiency virus 1; test: Antiviral activity against HIV1 NL4-3.Luc assessed as infectivity using human MDM pretreated for 24 hrs followed by exposed to virus after compound washout measured after 2 to 3 days by luciferase assay; type: functional, organism-based
# [12] = system: Human immunodeficiency virus 1; test: Antiviral activity against HIV1 NL4-3.Luc assessed as infectivity using human PBMC pretreated for 24 hrs followed by exposed to virus after compound washout measured after 2 to 3 days by luciferase assay; type: functional, organism-based
# [13] = system: Human immunodeficiency virus 1; test: as §4, with “virus” for “virus immediately”, “after 12 hrs of” for “after”; type: functional, organism-based; outline: as §3
# [14] = system: Human immunodeficiency virus 1; test: (§5) Antiviral activity against single-round HIV1 NLX.Lux-R harboring inactivating mutations in env, vpr and carries firefly luciferase gene in place of nef assessed as level of 2 mins magnetic nanopartials-medated infection in human HeLaT4 cells treated for 1 measured after of 3 times compound washout and rewashed 48 hrs post infection by time-of-addition pulse assay; type: functional
# Outline: (§6)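 Pulse time-of-addition: dialysed virus preincubated with magnetite nanoparticles, added to HeLa-T4 cells, 2 min under ~1 T magnetic field, then washed. At set times after infection, cells pulsed 1 h with 100× EC95 drug, washed three times and cultured drug-free. Lysis at 48 h postinfection; luciferase given as percent of no-drug control.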
# [15] = system: Human immunodeficiency virus 1; test: Antiviral activity against HIV1 NL4-3.Luc in human PBMC assessed as infectivity treated for 24 hrs by luciferase assay; type: functional, organism-based; conditions: Human immunodeficiency virus 1, 24 h
# [16] = system: Human immunodeficiency virus 1; test: Antiviral activity against HIV1 NL4-3.Luc in human MDM assessed as infectivity treated for 24 hrs by luciferase assay; type: functional, organism-based; conditions: Human immunodeficiency virus 1, 24 h
# [17] = system: Human immunodeficiency virus 1; test: Ratio of EC50 for HIV1 NL4-3.Luc assessed as infectivity using human PBMC pretreated for 24 hrs followed by exposed to virus after compound washout to standard EC50 for HIV1 NL4-3.Luc; type: functional
# [18] = system: Human immunodeficiency virus 1; test: Ratio of EC50 for HIV1 NL4-3.Luc assessed as infectivity using human MDM pretreated for 24 hrs followed by exposed to virus after compound washout to standard EC50 for HIV1 NL4-3.Luc; type: functional
# [19] = system: Human immunodeficiency virus 1; test: as §5, with “treated at 100 time EC95” for “treated”, “after 3 hrs” for “after”, “assay relative to untreated control at 4 hr time point” for “assay”; type: functional; outline: as §6
# [20] = system: Human immunodeficiency virus 1; test: Antiviral activity against single-round HIV1 NLX.Lux-R harboring inactivating mutations in env, vpr and carries firefly luciferase gene in place of nef infected in human HeLa-T4 cells assessed as inhibition of 2 mins magnetic nanopartials-medated infectivity after 48 hrs luciferase assay; type: functional, organism-based; conditions: for EC50: Human immunodeficiency virus 1, HeLaT4
# Outline: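 HeLa-T4 cells infected with virus dialysed against HS buffer (pH 7.3, 24 h, 4°C), plus 1.5% FBS, preincubated 5 min with 0.5 mg/ml magnetite nanoparticles. Added at 1:13 (vol/vol) final, 2 min under ~1 T, washed three or four times. Incubated at 37°C; luciferase read at 48 h.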
# [21] = system: Human immunodeficiency virus 1; test: Antiviral activity against single-round HIV1 NLX.Lux-R harboring inactivating mutations in env, vpr and carries firefly luciferase gene in place of nef infected in human HeLa-T4 cells assessed as time required to 50% inhibition of infection at 10 times EC95 by time-of-addition assay; type: functional; outline: as §1
# [22] = system: Human immunodeficiency virus 1; test: Antiviral activity against single-round HIV1 NLX.Lux-R harboring inactivating mutations in env, vpr and carries firefly luciferase gene in place of nef infected in human HeLa-T4 cells assessed as time required to 50% inhibition of infection at 100 times EC95 by time-of-addition assay; type: functional; outline: as §1
# [23] = system: Human immunodeficiency virus 1; test: as §5, with “suppression” for “level”, “nanopartials-medated residual” for “nanopartials-medated”, “treated at 100 time EC95” for “treated”, “after 11 hrs” for “after”, “assay relative to untreated control” for “assay”; type: functional; outline: as §6
# [24] = system: Human immunodeficiency virus 1; test: as §5, with “nanopartials-medated residual” for “nanopartials-medated”, “treated at 100 time EC95” for “treated”, “after 3 hrs” for “after”; type: functional; outline: as §6
SMILES,Time [1] [h],EC50 [2] [nM],EC95 [2] [nM],CC50 [3] [nM],selectivity ratio [4],Drug uptake [5],Activity [6],Activity [7] [%],EC50 [9] [nM],Ratio EC50 [10],EC50 [11] [nM],EC50 [12] [nM],Activity [13],EC50 [15] [nM],EC95 [15] [nM],EC50 [16] [nM],EC95 [16] [nM],Ratio EC50 [17],Ratio EC50 [18],Activity [20],other results
Cc1cn([C@H]2C[C@H](N=[N+]=[N-])[C@@H](CO)O2)c(=O)[nH]c1=O [ZIDOVUDINE],4.8,8.4,90,> 100000,> 11900,Active,18%,40,4600,59.7,–,–,–,–,–,–,–,–,–,–,Activity [8]: inactive
CC(C)OC(=O)OCOP(=O)(CO[C@H](C)Cn1cnc2c(N)ncnc21)OCOC(=O)OC(C)C.O=C(O)/C=C/C(=O)O [TENOFOVIR DISOPROXIL FUMARATE],–,2.9,37,34000,11700,Active,–,–,120,4,34,55,Active,46,720,28,520,1.2,1.2,–,EC99.6 [14]: 0.95 µM
Cc1ccnc2c1NC(=O)c1cccnc1N2C1CC1 [NEVIRAPINE],7.2,73,680,> 100000,> 1370,Not Active,inactive,–,> 100000,>1370,> 100000,> 100000,–,41,690,27,640,>2439,>3703,–,Activity [19]: 23%
O=C1Nc2ccc(Cl)cc2[C@@](C#CC2CC2)(C(F)(F)F)O1 [EFAVIRENZ],–,1.1,8,35000,31800,–,–,–,–,–,–,–,–,–,–,–,–,–,–,Dose-dependent effect,EC50 [20]: 1000 nM
COc1cc2c(cc1Cc1cccc(Cl)c1F)c(=O)c(C(=O)O)cn2[C@H](CO)C(C)C [ELVITEGRAVIR],11.1,2.9,37,34000,11700,–,–,–,60,20.7,25,36,Active,0.3,7.4,0.5,8.2,120,50,Dose-dependent effect,Time [21]: 10.1 h; Time [22]: 11.3 h; EC50 [20]: 3400 nM; fold change (FC) [23]: 2; EC98.6 [14]: 75 nM
Cc1nnc(C(=O)NC(C)(C)c2nc(C(=O)NCc3ccc(F)cc3)c(O)c(=O)n2C)o1 [RALTEGRAVIR],10.2,77,810,> 100000,> 1300,–,19%,50,4600,547.6,4900,3300,–,2.4,48,4.3,80,1375,1140,–,"Time [21]: 10.5 h; Time [22]: 12.7 h; Activity [24]: 9%; fold change (FC) [23]: 2; EC91 ([14]; Human immunodeficiency virus 1, HeLaT4): 0.073 µM"
